Key:
Conditions in all cases: stereoisomer not certain
O14A2 I133V = test system: T1, O14A2 I133V
T1 sequence (whole entry): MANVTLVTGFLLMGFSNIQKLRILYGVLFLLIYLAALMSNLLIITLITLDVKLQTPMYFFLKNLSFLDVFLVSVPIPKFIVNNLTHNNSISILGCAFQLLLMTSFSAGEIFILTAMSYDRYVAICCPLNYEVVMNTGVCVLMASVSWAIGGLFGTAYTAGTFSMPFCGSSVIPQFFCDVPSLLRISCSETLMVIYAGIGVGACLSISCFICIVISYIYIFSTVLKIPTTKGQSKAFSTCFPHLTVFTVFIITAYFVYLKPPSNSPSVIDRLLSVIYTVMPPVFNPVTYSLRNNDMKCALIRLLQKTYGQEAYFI
Summary of the method: (§1)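 Assay methods differ from source to source, frequently being transient luciferase assays in mammalian cell lines. For each receptor–molecule pair, the label responsive (active) applies when the original authors judged the measured signal statistically different from baseline, and non-responsive (inactive) applies otherwise.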

O14CZ = test system: T2, O14CZ
T2 sequence (whole entry): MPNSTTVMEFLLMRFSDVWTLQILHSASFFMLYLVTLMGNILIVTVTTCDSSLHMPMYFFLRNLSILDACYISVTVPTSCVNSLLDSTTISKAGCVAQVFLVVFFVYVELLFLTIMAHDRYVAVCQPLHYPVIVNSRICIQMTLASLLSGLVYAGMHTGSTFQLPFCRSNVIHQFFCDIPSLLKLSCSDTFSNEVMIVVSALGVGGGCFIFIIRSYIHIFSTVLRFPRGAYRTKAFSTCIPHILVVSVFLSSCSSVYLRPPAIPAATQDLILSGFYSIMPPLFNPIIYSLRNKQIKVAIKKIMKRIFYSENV
Summary of the method: as §1

O14I1 V36A D50N Y216C = test system: T3, O14I1 V36A D50N Y216C
T3 sequence (whole entry): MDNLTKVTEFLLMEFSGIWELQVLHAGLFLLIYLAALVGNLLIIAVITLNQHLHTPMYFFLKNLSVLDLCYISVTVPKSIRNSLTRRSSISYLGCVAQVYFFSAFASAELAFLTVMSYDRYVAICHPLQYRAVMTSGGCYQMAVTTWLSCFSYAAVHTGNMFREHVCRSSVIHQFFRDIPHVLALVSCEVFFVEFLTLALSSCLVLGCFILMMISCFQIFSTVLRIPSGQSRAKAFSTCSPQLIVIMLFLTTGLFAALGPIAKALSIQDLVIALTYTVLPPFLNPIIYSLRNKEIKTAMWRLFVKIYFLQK
Summary of the method: as §1

O14J1 N3Y = test system: T4, O14J1 N3Y
T4 sequence (whole entry): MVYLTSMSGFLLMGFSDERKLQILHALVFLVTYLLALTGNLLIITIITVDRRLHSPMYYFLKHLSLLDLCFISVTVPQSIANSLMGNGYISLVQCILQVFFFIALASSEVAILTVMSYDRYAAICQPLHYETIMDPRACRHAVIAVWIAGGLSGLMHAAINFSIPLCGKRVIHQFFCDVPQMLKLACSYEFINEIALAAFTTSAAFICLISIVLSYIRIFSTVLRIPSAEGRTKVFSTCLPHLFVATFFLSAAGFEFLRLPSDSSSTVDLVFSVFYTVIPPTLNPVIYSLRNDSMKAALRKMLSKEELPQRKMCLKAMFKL
Summary of the method: as §1

O14K1 D119Y = test system: T5, O14K1 D119Y
T5 sequence (whole entry): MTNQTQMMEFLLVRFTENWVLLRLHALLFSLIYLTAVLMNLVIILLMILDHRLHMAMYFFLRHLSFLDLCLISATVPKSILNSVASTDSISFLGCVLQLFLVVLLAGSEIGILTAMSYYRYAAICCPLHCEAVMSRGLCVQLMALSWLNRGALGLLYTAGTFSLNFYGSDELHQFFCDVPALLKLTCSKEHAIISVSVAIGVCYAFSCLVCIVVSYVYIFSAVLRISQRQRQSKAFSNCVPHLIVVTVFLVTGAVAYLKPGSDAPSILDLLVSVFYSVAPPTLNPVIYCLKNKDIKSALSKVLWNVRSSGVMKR
Summary of the method: as §1

O2A25 = test system: T6, O2A25
T6 sequence (whole entry): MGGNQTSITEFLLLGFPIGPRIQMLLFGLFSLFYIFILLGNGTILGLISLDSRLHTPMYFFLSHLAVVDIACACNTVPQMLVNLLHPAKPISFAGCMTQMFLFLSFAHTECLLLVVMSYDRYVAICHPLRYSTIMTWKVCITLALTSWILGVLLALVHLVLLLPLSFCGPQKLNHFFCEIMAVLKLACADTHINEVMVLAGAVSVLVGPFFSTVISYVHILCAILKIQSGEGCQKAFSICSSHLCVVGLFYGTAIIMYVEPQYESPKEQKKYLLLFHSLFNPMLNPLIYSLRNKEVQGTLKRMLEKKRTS
Summary of the method: as §1

O2AE1 = test system: T7, O2AE1
T7 sequence (whole entry): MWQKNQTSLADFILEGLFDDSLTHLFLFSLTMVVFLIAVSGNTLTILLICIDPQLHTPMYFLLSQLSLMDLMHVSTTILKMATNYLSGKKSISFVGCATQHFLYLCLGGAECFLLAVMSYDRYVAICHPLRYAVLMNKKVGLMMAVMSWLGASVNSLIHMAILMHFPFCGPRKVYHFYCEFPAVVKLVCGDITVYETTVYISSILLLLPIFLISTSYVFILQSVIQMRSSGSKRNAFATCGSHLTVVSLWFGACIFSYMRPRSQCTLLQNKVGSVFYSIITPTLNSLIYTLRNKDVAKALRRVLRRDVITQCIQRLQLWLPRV
Summary of the method: as §1

O2AJ1 = test system: T8, O2AJ1
T8 sequence (whole entry): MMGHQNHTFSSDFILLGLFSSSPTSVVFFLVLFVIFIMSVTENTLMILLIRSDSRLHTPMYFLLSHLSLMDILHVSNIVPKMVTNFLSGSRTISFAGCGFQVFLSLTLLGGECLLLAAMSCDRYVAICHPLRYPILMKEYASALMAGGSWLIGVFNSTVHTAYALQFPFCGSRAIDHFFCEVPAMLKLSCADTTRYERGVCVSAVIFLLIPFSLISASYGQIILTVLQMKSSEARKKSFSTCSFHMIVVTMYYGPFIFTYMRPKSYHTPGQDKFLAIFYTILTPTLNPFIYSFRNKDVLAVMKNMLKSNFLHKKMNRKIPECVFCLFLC
Summary of the method: as §1

O2AK2 S99N = test system: T9, O2AK2 S99N
T9 sequence (whole entry): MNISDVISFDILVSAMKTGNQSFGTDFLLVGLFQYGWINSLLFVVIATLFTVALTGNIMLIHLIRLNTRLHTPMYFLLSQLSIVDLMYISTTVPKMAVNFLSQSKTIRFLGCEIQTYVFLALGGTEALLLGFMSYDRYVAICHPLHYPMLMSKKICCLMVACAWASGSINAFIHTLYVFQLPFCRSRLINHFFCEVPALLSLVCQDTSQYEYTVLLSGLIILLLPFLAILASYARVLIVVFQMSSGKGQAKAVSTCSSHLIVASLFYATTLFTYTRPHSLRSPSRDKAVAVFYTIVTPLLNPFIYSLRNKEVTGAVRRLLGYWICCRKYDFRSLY
Summary of the method: as §1

O1440 = test system: T10, O1440
T10 sequence (whole entry): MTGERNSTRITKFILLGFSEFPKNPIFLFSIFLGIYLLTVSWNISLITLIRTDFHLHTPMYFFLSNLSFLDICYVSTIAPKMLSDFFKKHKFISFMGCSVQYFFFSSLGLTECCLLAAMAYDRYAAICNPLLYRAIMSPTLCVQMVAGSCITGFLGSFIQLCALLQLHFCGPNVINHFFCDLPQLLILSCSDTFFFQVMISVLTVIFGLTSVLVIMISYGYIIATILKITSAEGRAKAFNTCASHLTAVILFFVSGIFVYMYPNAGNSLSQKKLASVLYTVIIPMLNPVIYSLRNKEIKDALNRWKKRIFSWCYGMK
Summary of the method: as §1

Measured: odorant receptor agonist call

Cc1cnc(C)c(C)n1
not listed: O1440
inactive: all other assays above

CC1=C(O)C(=O)OC1C (stereo not given)
not listed: O1440
inactive: all other assays above

CCC(=O)OCC(C)(C)OC(C)C1CCCC(C)(C)C1 (stereo not given)
inactive: O1440

C1CCCCCCCCCCCCCC1
inactive: O1440

CCC1OC(C)=C(O)C1=O (stereo not given)
not listed: O1440
inactive: all other assays above

O=C1C=CCCCCCCCCCCCCO1
active: O1440
